# Values joined by “and” are separate entries in the source; they are usually repeats but may differ in a detail not shown here. Equal entries are not always repeated. Where two headings read alike, the source gives them in different places.
# Columns and labels:
# [1] = tested on: MDA-MB-231 cell line; experiment: MTT cytotoxicity assay, MDA-MB-231; type: cell-based; conditions: for IC50: Homo sapiens, MDA-MB-231, 24 h, read-out: IC50, MDA-MB-231
# Summary of the method: (§1)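 Human lines were obtained from ATCC. MCF-7 and MDA-MB-231 were grown in DMEM with 10% FBS, and MCF-10A in DMEM-F12 with 10% FBS, all at 37 °C, 5% CO2. Cells were seeded at 1×10^4 per well, given varying concentrations of extract or test compound, and PBS-washed after 24 h. MTT was applied for 4 h at 37 °C and formazan dissolved in DMSO, with absorbance read at 570 nm. Hydrogen peroxide was the positive control. Runs were done in triplicate, with % viability and IC50 calculated.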
# [2] = tested on: MCF-10A non-tumorigenic breast epithelial cell line; experiment: MTT cytotoxicity assay, MCF-10A; type: cell-based; conditions: 24 h; for IC50: Homo sapiens, MCF-10A, read-out: IC50, MCF-10A
# Summary of the method: as §1
# [3] = tested on: HT-29 colon cancer cell line; conditions: ref Manthey and Guthrie, 2002; cited from earlier work
# [4] = tested on: DU145 prostate cancer cell; conditions: ref Lewinska et al., 2015, cited from earlier work
# [5] = tested on: SK-MEL5 melanoma cancer cell line; conditions: ref Manthey and Guthrie, 2002; cited from earlier work
# [6] = tested on: MCF-7 cell line; experiment: MTT cytotoxicity assay, MCF-7; type: cell-based; conditions: for IC50: Homo sapiens, MCF7, 24 h, read-out: IC50, MCF-7
# Summary of the method: as §1
# [7] = tested on: DMS-114 human lung cancer cell line; conditions: ref Manthey and Guthrie, 2002; cited from earlier work
# [8] = tested on: MDA-MB-231 cell line; experiment: Annexin V-FITC/PI flow cytometry, MDA-MB-231; type: cell-based; conditions: 48 h; for viable cells, MDA-MB-231: quadrant LL, highest doses of compounds; for early apoptotic cells, MDA-MB-231: quadrant LR; for necrotic cells, MDA-MB-231: quadrant UL; for late apoptotic cells, MDA-MB-231: quadrant UR
# [9] = tested on: A431 cells; conditions: MTT assay; ref Buddhan and Manoharan, 2017; cited from earlier work
# [10] = tested on: cells; experiment: Cell death type; type: cell-based
# Summary of the method: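 MCF-7, MDA-MB-231 and MCF-10A cells were seeded at 3×10^5 cells per well in six-well plates and held 24 h at 37 °C, 5% CO2. They were exposed 48 h to the highest test-compound doses, trypsinised, PBS-washed and pelleted at 1500 rpm for 5 min. Cells were stained with Annexin V-FITC/PI in 1X binding buffer for 15 min at 37 °C in the dark, then run by flow cytometry. Viable, early/late apoptotic and necrotic cells are given as % of total, in triplicate.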
# [11] = tested on: DU-145 prostate cancer cell line; conditions: ref Manthey and Guthrie, 2002; cited from earlier work
# [12] = tested on: HCT-116 human colon cancer cell line; conditions: ref Znati et al., 2014; cited from earlier work
# [13] = tested on: OVCAR-3 human ovary cell line; conditions: ref Znati et al., 2014; cited from earlier work
# [14] = tested on: IGROV-1 human ovary cell line; conditions: ref Znati et al., 2014; cited from earlier work
# [15] = tested on: HEP-G2 hepatocellular carcinoma cells; conditions: 25–400 μg/mL, 72 h, MTT assay; ref Gevrenova et al., 2016; cited from earlier work
# [16] = tested on: breast cancer cell lines (MCF-7 and MDA-MB-231); experiment: MTT cytotoxicity on the breast cancer cell lines; type: cell-based; conditions: MCF-7 and MDA-MB-231, MTT
# [17] = tested on: MIA PaCa-2 pancreatic cancer cell line; conditions: read-out: IC50, MIA PaCa-2; ref Boukes and Venter, 2016; cited from earlier work
# [18] = tested on: INS-1 pancreatic cancer cell line; conditions: read-out: IC50, INS-1; ref Boukes and Venter, 2016; cited from earlier work
# [19] = tested on: A549 human non-small cell lung cancer cell line; conditions: ref Yang et al., 2017, cited from earlier work
# [20] = tested on: A375-S2 human malignant melanoma; conditions: ref Sun et al. 2006; cited from earlier work
# [21] = tested on: HeLa human uterine carcinoma; conditions: ref Sun et al. 2006; cited from earlier work
# [22] = tested on: HT-1080 fibrosarcoma cell line; conditions: ref Rajendra et al., 2011, cited from earlier work
# [23] = tested on: SGC-7901 human gastric cancer cell line; conditions: ref Sun et al. 2006; cited from earlier work
# [24] = tested on: Bel-7402 human hepatocellular carcinoma; conditions: ref Sun et al. 2006; cited from earlier work
# [25] = tested on: MCF-7 cell line; experiment: Annexin V-FITC/PI flow cytometry, MCF-7; type: cell-based; conditions: 48 h
# [26] = tested on: BT-20 human breast cancer cell line; conditions: read-out: IC50, BT-20; ref Bender and Atalay, 2018; cited from earlier work
# [27] = tested on: PLC/PRF/5 hepatocellular carcinoma cell line; conditions: 100 µM; ref Refolo et al., 2018; cited from earlier work
# [28] = tested on: HepG2 hepatocellular carcinoma cell line; conditions: 100 µM; ref Refolo et al., 2018; cited from earlier work
# [29] = tested on: SK-BR-3 human breast cancer cell line; conditions: read-out: IC50, SK-BR-3; ref Bender and Atalay, 2018; cited from earlier work
# [30] = tested on: MDA-MB-468 human breast cancer cell line; conditions: read-out: IC50, MDA-MB-468; ref Bender and Atalay, 2018; cited from earlier work
# [31] = MTT assay, 24 h, ± standard deviation
smiles,measurement,setting,value
"COc1ccc(-c2cc(=O)c3c(O)cc(O[C@@H]4O[C@H](CO[C@@H]5O[C@@H](C)[C@H](O)[C@@H](O)[C@H]5O)[C@@H](O)[C@H](O)[C@H]4O)cc3o2)cc1O [Compound 1, Diosmetin-7-O-rutinoside]",IC50,[1],12.9 ± 12.2 µg/mL
same,IC50,[2],8.66 ± 20.5 µg/mL
same,"concentration up to which no cytotoxic activity was shown, HT-29",[3],> 200 µM
same,DU145 cell viability,[4]; 50 µM,70%
same,DU145 cell viability,[4]; 250 µM,40%
same,"concentration up to which no cytotoxic activity was shown, SK-MEL5",[5],> 200 µM
same,IC50,[6],13.7 ± 11 µg/mL
same,"concentration up to which no cytotoxic activity was shown, DMS-114",[7],> 200 µM
same,"viable cells, MDA-MB-231",[8],56%
same,"IC50, A431",[9],45 µg/mL
same,type of cell death causing the cytotoxic effect,[10],necrosis
same,"concentration up to which no cytotoxic activity was shown, DU-145",[11],> 200 µM
"COc1cc(-c2oc3cc(O)cc(O)c3c(=O)c2O[C@@H]2O[C@H](CO[C@@H]3O[C@@H](C)[C@H](O)[C@@H](O)[C@H]3O)[C@@H](O)[C@H](O)[C@H]2O)ccc1O [Compound 2, Isorhamnetin-3-O-rutinoside]",IC50,[1],77.8 ± 39.9 µg/mL
same,IC50,[2],133 ± 23.5 µg/mL
same,"concentration up to which no cytotoxic activity was shown, HCT-116",[12],> 100 µmol/L
same,"concentration up to which no cytotoxic activity was shown, OVCAR-3",[13],> 100 µmol/L
same,IC50,[6],137 ± 8.62 µg/mL
same,"viable cells, MDA-MB-231",[8],63%
same,"concentration up to which no cytotoxic activity was shown, IGROV-1",[14],> 100 µmol/L
same,"hepatoprotective activity, HEP-G2",[15],no significant hepatoprotective activity
"O=c1c(O[C@@H]2O[C@H](CO)[C@H](O)[C@H](O)[C@H]2O)c(-c2ccc(O)c(O)c2)oc2cc(O)cc(O)c12 [Compound 3, Quercetin-3-O-galactoside]",IC50,[1],141 ± 14 µg/mL
same,IC50,[2],127 ± 12.5 µg/mL
same,IC50,[6],147 ± 7.32 µg/mL
same,"viable cells, MDA-MB-231",[8],46%
same,"early apoptotic cells, MDA-MB-231",[8],22%
same,"necrotic cells, MDA-MB-231",[8],6%
same,"late apoptotic cells, MDA-MB-231",[8],26%
same,concentration up to which no cytotoxic activity was shown,[16],> 100 µg/mL
same,IC50,[17],50 µM
same,IC50,[18],50 µM
same,cell viability of A549,"[19]; 10–100 µM, time- and dose-dependent",inhibited cell viability
same,"percentage of apoptotic cells, A549","[19]; 24 h, dose-dependent",significant increase
"O=C(O)/C=C/c1ccc(O)c(O)c1 [Compound 4, Caffeic acid]","concentration up to which no cytotoxic activity was shown, A375-S2",[20],> 100 µg/mL
same,IC50,[1],64 ± 4.11 µg/mL
same,IC50,[2],149 ± 14.1 µg/mL
same,"concentration up to which no cytotoxic activity was shown, HeLa",[21],> 100 µg/mL
same,IC50,[6],40.3 ± 2.84 µg/mL
same,"viable cells, MDA-MB-231",[8],30%
same,"early apoptotic cells, MDA-MB-231",[8],52%
same,"necrotic cells, MDA-MB-231",[8],3%
same,"late apoptotic cells, MDA-MB-231",[8],13%
same,"cell viability, HT-1080",[22]; 50 µg/mL,15%
same,inhibition of HT-1080 cell line,"[22]; 30, 40, and 50 μg/mL",notably inhibited
same,"concentration up to which no cytotoxic activity was shown, SGC-7901",[23],> 100 µg/mL
same,"concentration up to which no cytotoxic activity was shown, Bel-7402",[24],> 100 µg/mL
same,"early apoptotic cells, MCF-7","[25]; quadrant LR, doses as b44",52%
same,"necrotic cells, MCF-7","[25]; quadrant UL, doses as b44",3%
same,"late apoptotic cells, MCF-7","[25]; quadrant UR, doses as b44",13%
"O=C(/C=C/c1ccc(O)c(O)c1)O[C@@H]1C[C@](O)(C(=O)O)C[C@@H](O)[C@H]1O [Compound 5, Chlorogenic acid]",IC50,[26],1.09 mM
same,IC50,[1],361 ± 4.83 µg/mL
same,"effect on Regorafenib-mediated cell growth inhibition, PLC/PRF/5",[27],enhanced
same,IC50,[2],356 ± 19.1 µg/mL
same,"effect on Regorafenib-mediated cell growth inhibition, HepG2",[28],enhanced
same,IC50,[6],371 ± 9.49 µg/mL
same,"viable cells, MDA-MB-231",[8],51%
same,concentration up to which no cytotoxic activity was shown,[16],> 360 µg/mL
same,IC50,[29],882 µM
same,IC50,[30],940 µM
"OO [Compound H2O2, hydrogen peroxide, reference compound]","IC50, MDA-MB-231",[1]; [31],8.48 ± 3.53 µg/mL and 11.86 ± 2.43 µg/mL and 11.45 ± 1.52 µg/mL
same,"IC50, MCF-10A","[2]; MTT assay, ± standard deviation",10.32 ± 3.60 µg/mL and 11.40 ± 3.60 µg/mL and 9.77 ± 8.56 µg/mL and 12.58 ± 9.77 µg/mL
same,"IC50, MCF-7",[6]; [31],7.45 ± 12.77 µg/mL and 10.11 ± 0.90 µg/mL and 11.97 ± 6.72 µg/mL and 9.91 ± 0.31 µg/mL
same,"percentage of cell death, MDA-MB-231",[8],79%
same,"viable cells, MDA-MB-231",[8],21%
same,"percentage of cell death, MCF-7",[25]; doses as b44,70%
same,"viable cells, MCF-7","[25]; quadrant LL, H2O2 17, Compound 1 24, 2 156, 3 372, 4 30, 5 710, 6 60 µg/mL",30%

# From paper PMC10336577 (Saudi Pharmaceutical Journal : SPJ, 2023)
